Measurements taken from ChEMBL document CHEMBL3046203, “Bioactivity-guided fractionation and GC/MS fingerprinting of Angelica sinensis and Angelica archangelica root components for antifungal and mosquito deterrent activity” (2009).
The source made the active and inactive calls. The rule behind the calls is not given here.

Assays:
Anopheles stephensi = assay: Feeding deterrent activity against Anopheles stephensi assessed as proportion of mosquitoes not biting at 25 nmol/cm2 cloth relative to untreated control; format: functional
Procedure, shortened: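 Klun and Debboun in vitro module assay with mated nulliparous An. stephensi females (Delhi strain, 5-15 d old), given water only for 24 h before testing. Compounds were applied in ethanol to organdy cloth at 25 nmol/cm2 against an ethanol-treated control cloth. Conditions were 24-26 °C and 24-51% RH, 1300-1600 h, with 100 females (20 replicates). The proportion not biting was scored.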

Aedes aegypti = assay: Feeding deterrent activity against Aedes aegypti liverpool assessed as proportion of mosquitoes not biting at 25 nmol/cm2 cloth relative to untreated control; format: functional
Procedure, shortened: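 In vitro Klun and Debboun module assay with mated nulliparous Ae. aegypti females (red eye Liverpool strain, 5-15 d old), denied water for 24 h before testing. Treatments in ethanol were applied to organdy cloth at 25 nmol/cm2, with an ethanol-treated cloth as control. Testing ran at 24-26 °C and 24-51% RH, 1300-1600 h, using 85 females (17 replicates). Read-out was the proportion not biting.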

[1] = tested on: Colletotrichum gloeosporioides; assay: Antifungal activity against Colletotrichum gloeosporioides assessed as as appearance of diffuse zone of inhibition at 2 mM in 2 uL solution by direct bio-autography assay; format: functional, organism-based
Colletotrichum acutatum = assay: Antifungal activity against Colletotrichum acutatum assessed as appearance of diffuse zone of inhibition at 2 mM in 2 uL solution by direct bio-autography assay; format: functional, organism-based
[2] = tested on: Colletotrichum gloeosporioides; assay: Antifungal activity against Colletotrichum gloeosporioides assessed as as appearance of diffuse zone of inhibition at 2 mM in 2 uL solution by direct bio-autography assay1; format: functional, organism-based

SMILES | Ratio (Anopheles stephensi) | Ratio (Aedes aegypti) | growth inhibition (GI) [1] | growth inhibition (GI) (Colletotrichum acutatum) | growth inhibition (GI) [2]
CCC/C=C1\OC(=O)C2=C1CCC=C2 [LIGUSTILIDE] | 0.66 | 0.79 |  |  | 
CO/C=C(/C(=O)OC)c1ccccc1Oc1cc(Oc2ccccc2C#N)ncn1 |  |  | Active | Active | 
CCCCNC(=O)n1c(NC(=O)OC)nc2ccccc21 |  |  | Active | Active | 
CC1=CCC[C@@H]2[C@@](C)(CC=O)[C@H](C)CC[C@@]12C [CALLICARPENAL] | 0.72 | 0.91 |  |  | 
CCN(CC)C(=O)c1cccc(C)c1 [DIETHYLTOLUAMIDE] | 0.51 | 0.67 |  |  | 
Cc1cc(C2CC2)nc(Nc2ccccc2)n1 |  |  | Active | Active | Active
